Key:
[1] = tested on: Plasmodium berghei; test: Antimalarial activity against Plasmodium berghei infected in Swiss Webster mouse assessed as mouse survival rate at 100 mg/kg administered once daily via oral gavage for 4 consecutive days beginning 1 hr after infection measured on day 7 post infection relative to control; format: functional
Method in brief: (§1)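 Mice given an intraperitoneal injection of P. berghei-infected erythrocytes taken from a previously infected animal. Oral dosing once daily for 4 consecutive days, starting 1 h after infection. Vehicle: polyethylene glycol 300/propylene glycol/water (weight ratio 55/25/20). Percent survival recorded daily from day 4 to day 20. Chloroquine 30 mg/kg and vehicle-only groups served as controls.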

[2] = tested on: Plasmodium berghei; test: Antimalarial activity against Plasmodium berghei infected in Swiss Webster mouse assessed as mouse survival rate at 3 mg/kg administered once daily via oral gavage for 4 consecutive days beginning 1 hr after infection measured on day 7 post infection relative to control; format: functional
Method in brief: (§2)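 P. berghei-infected erythrocytes taken from a previously infected mouse were injected intraperitoneally. Oral dosing, once daily for 4 consecutive days, began 1 h after infection, in polyethylene glycol 300/propylene glycol/water (55/25/20 by weight). Chloroquine at 30 mg/kg was the positive control, with a vehicle-only group. Percent survival was recorded daily from day 4 to day 20.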

[3] = tested on: Plasmodium berghei; test: Antimalarial activity against Plasmodium berghei infected in Swiss Webster mouse assessed as mouse survival rate at 100 mg/kg administered once daily via oral gavage for 4 consecutive days beginning 1 hr after infection measured on day 6 post infection relative to control; format: functional; method in brief: as §1
[4] = tested on: Plasmodium berghei; test: Antimalarial activity against Plasmodium berghei infected in Swiss Webster mouse assessed as mouse survival rate at 100 mg/kg administered once daily via oral gavage for 4 consecutive days beginning 1 hr after infection measured on day 8 post infection relative to control; format: functional; method in brief: as §1
[5] = tested on: Plasmodium berghei; test: Antimalarial activity against Plasmodium berghei infected in Swiss Webster mouse assessed as mouse survival rate at 3 mg/kg administered once daily via oral gavage for 4 consecutive days beginning 1 hr after infection measured on day 6 post infection relative to control; format: functional; method in brief: as §2
[6] = tested on: Plasmodium berghei; test: Antimalarial activity against Plasmodium berghei infected in Swiss Webster mouse assessed as mouse survival rate at 11 mg/kg administered once daily via oral gavage for 4 consecutive days beginning 1 hr after infection measured on day 5 post infection relative to control; format: functional; method in brief: as §2
[7] = tested on: Plasmodium berghei; test: Antimalarial activity against Plasmodium berghei infected in Swiss Webster mouse assessed as mouse survival rate at 33 mg/kg administered once daily via oral gavage for 4 consecutive days beginning 1 hr after infection measured on day 4 post infection relative to control; format: functional; method in brief: as §2
[8] = tested on: Plasmodium berghei; test: Antimalarial activity against Plasmodium berghei infected in Swiss Webster mouse assessed as mouse survival rate at 33 mg/kg administered once daily via oral gavage for 4 consecutive days beginning 1 hr after infection measured on day 9 post infection relative to control; format: functional; method in brief: as §2
[9] = tested on: Plasmodium berghei; test: Antimalarial activity against Plasmodium berghei infected in Swiss Webster mouse assessed as mouse survival rate at 33 mg/kg administered once daily via oral gavage for 4 consecutive days beginning 1 hr after infection measured on day 7 post infection relative to control; format: functional; method in brief: as §2
[10] = tested on: Plasmodium berghei; test: Antimalarial activity against Plasmodium berghei infected in Swiss Webster mouse assessed as mouse survival rate administered once daily via oral gavage for 4 consecutive days beginning 1 hr after infection measured on day 4 post infection; format: functional; method in brief: as §1
[11] = tested on: Plasmodium berghei; test: Antimalarial activity against Plasmodium berghei infected in Swiss Webster mouse assessed as mouse survival rate at 100 mg/kg administered once daily via oral gavage for 4 consecutive days beginning 1 hr after infection measured on day 4 post infection relative to control; format: functional; method in brief: as §1
[12] = tested on: Plasmodium berghei; test: Antimalarial activity against Plasmodium berghei infected in Swiss Webster mouse assessed as mouse survival rate at 100 mg/kg administered once daily via oral gavage for 4 consecutive days beginning 1 hr after infection measured on day 13 post infection relative to control; format: functional; method in brief: as §1
[13] = tested on: Plasmodium berghei; test: Antimalarial activity against Plasmodium berghei infected in Swiss Webster mouse assessed as mouse survival rate at 100 mg/kg administered once daily via oral gavage for 4 consecutive days beginning 1 hr after infection measured on day 14 post infection relative to control; format: functional; method in brief: as §1
[14] = tested on: Plasmodium berghei; test: Antimalarial activity against Plasmodium berghei infected in Swiss Webster mouse assessed as mouse survival rate at 11 mg/kg administered once daily via oral gavage for 4 consecutive days beginning 1 hr after infection measured on day 4 post infection relative to control; format: functional; method in brief: as §2
[15] = tested on: Plasmodium berghei; test: Antimalarial activity against Plasmodium berghei infected in Swiss Webster mouse assessed as mouse survival rate at 100 mg/kg administered once daily via oral gavage for 4 consecutive days beginning 1 hr after infection measured on day 9 post infection relative to control; format: functional; method in brief: as §1
[16] = tested on: Plasmodium berghei; test: Antimalarial activity against Plasmodium berghei infected in Swiss Webster mouse assessed as mouse survival rate at 100 mg/kg administered once daily via oral gavage for 4 consecutive days beginning 1 hr after infection measured on day 10 post infection relative to control; format: functional; method in brief: as §1
[17] = tested on: Plasmodium berghei; test: Antimalarial activity against Plasmodium berghei infected in Swiss Webster mouse assessed as mouse survival rate at 3 mg/kg administered once daily via oral gavage for 4 consecutive days beginning 1 hr after infection measured on day 5 post infection relative to control; format: functional; method in brief: as §2
[18] = tested on: Plasmodium berghei; test: Antimalarial activity against Plasmodium berghei infected in Swiss Webster mouse assessed as mouse survival rate at 100 mg/kg administered once daily via oral gavage for 4 consecutive days beginning 1 hr after infection measured on day 12 post infection relative to control; format: functional; method in brief: as §1
[19] = tested on: Plasmodium falciparum; test: Antimalarial activity against chloroquine-sensitive Plasmodium falciparum 3D7 infected in human erythrocytes assessed as reduction in [3H]-hypoxanthine incorporation preincubated for 24 hrs followed by [3H]-hypoxanthine addition measured after 24 hrs by scintillation counting method; format: functional, cell-based
Method in brief: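 P. falciparum 3D7 cultures were exposed to the compound for 48 h, with atovaquone as the reference control. IC50 was taken from three replicates.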

[20] = tested on: Plasmodium berghei; test: Antimalarial activity against Plasmodium berghei infected in Swiss Webster mouse assessed as mouse survival rate at 1 mg/kg administered once daily via oral gavage for 4 consecutive days beginning 1 hr after infection measured on day 6 post infection relative to control; format: functional; method in brief: as §1
[21] = tested on: Plasmodium berghei; test: Antimalarial activity against Plasmodium berghei infected in Swiss Webster mouse assessed as mouse survival rate at 33 mg/kg administered once daily via oral gavage for 4 consecutive days beginning 1 hr after infection measured on day 6 post infection relative to control; format: functional; method in brief: as §2
[22] = tested on: Plasmodium falciparum; test: Antimalarial activity against chloroquine-resistant Plasmodium falciparum W2 infected in human erythrocytes after 48 hrs by YOYO-1 dye based flow cytometric analysis; format: functional, cell-based; conditions: W2, 48 h
Method in brief: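 P. falciparum W2 cultures were exposed to the compound for 48 h, with artemisinin and chloroquine as reference controls. IC50 was taken from two independent replicates.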

[23] = tested on: Plasmodium berghei; test: Antimalarial activity against Plasmodium berghei infected in Swiss Webster mouse assessed as mouse survival rate at 100 mg/kg administered once daily via oral gavage for 4 consecutive days beginning 1 hr after infection measured on day 11 post infection relative to control; format: functional; method in brief: as §1
[24] = tested on: Plasmodium berghei; test: Antimalarial activity against Plasmodium berghei infected in Swiss Webster mouse assessed as mouse survival rate at 100 mg/kg administered once daily via oral gavage for 4 consecutive days beginning 1 hr after infection measured on day 5 post infection relative to control; format: functional; method in brief: as §1
[25] = tested on: Plasmodium berghei; test: Antimalarial activity against Plasmodium berghei infected in Swiss Webster mouse assessed as mouse survival rate at 11 mg/kg administered once daily via oral gavage for 4 consecutive days beginning 1 hr after infection measured on day 7 post infection relative to control; format: functional; method in brief: as §2
[26] = tested on: Plasmodium berghei; test: Antimalarial activity against Plasmodium berghei infected in Swiss Webster mouse assessed as mouse survival rate at 1 mg/kg administered once daily via oral gavage for 4 consecutive days beginning 1 hr after infection measured on day 7 post infection relative to control; format: functional; method in brief: as §1
[27] = tested on: Plasmodium berghei; test: Antimalarial activity against Plasmodium berghei infected in Swiss Webster mouse assessed as mouse survival rate at 1 mg/kg administered once daily via oral gavage for 4 consecutive days beginning 1 hr after infection measured on day 5 post infection relative to control; format: functional; method in brief: as §1
[28] = tested on: Plasmodium berghei; test: Antimalarial activity against Plasmodium berghei infected in Swiss Webster mouse assessed as mouse survival rate at 33 mg/kg administered once daily via oral gavage for 4 consecutive days beginning 1 hr after infection measured on day 5 post infection relative to control; format: functional; method in brief: as §2
[29] = tested on: Plasmodium berghei; test: Antimalarial activity against Plasmodium berghei infected in Swiss Webster mouse assessed as mouse survival rate at 3 mg/kg administered once daily via oral gavage for 4 consecutive days beginning 1 hr after infection measured on day 4 post infection relative to control; format: functional; method in brief: as §2
[30] = tested on: Plasmodium berghei; test: Antimalarial activity against Plasmodium berghei infected in Swiss Webster mouse assessed as mouse survival rate at 11 mg/kg administered once daily via oral gavage for 4 consecutive days beginning 1 hr after infection measured on day 6 post infection relative to control; format: functional; method in brief: as §2
[31] = tested on: Plasmodium berghei; test: Antimalarial activity against Plasmodium berghei infected in Swiss Webster mouse assessed as mouse survival rate at 33 mg/kg administered once daily via oral gavage for 4 consecutive days beginning 1 hr after infection measured on day 8 post infection relative to control; format: functional; method in brief: as §2
[32] = tested on: Plasmodium berghei; test: Antimalarial activity against Plasmodium berghei infected in Swiss Webster mouse assessed as mouse survival rate at 1 mg/kg administered once daily via oral gavage for 4 consecutive days beginning 1 hr after infection measured on day 4 post infection relative to control; format: functional; method in brief: as §1

Cc1c(Oc2cnc(C(=O)N[C@@H](CO)C(C)C)cn2)ccc2c1B(O)OC2 showed a survival at 100 mg/kg [1] of 100%, a survival at 3 mg/kg [2] of 0% and a survival at 100 mg/kg [3] of 100%. The survival at 100 mg/kg [4] was 100%, the survival at 3 mg/kg [5] was 100% and the survival at 11 mg/kg [6] was 100%. It also gave a survival at 33 mg/kg [7] of 100%, a survival at 33 mg/kg [8] of 0% and a survival at 33 mg/kg [9] of 80%. The ED90 [10] was 26.7 mg/kg, the survival at 100 mg/kg [11] was 100% and the survival at 100 mg/kg [12] was 40%. For the same compound, the survival at 100 mg/kg [13] was 40%, the survival at 11 mg/kg [14] was 100% and the survival at 100 mg/kg [15] was 100%. For the same compound, the survival at 100 mg/kg [16] was 40%, the survival at 3 mg/kg [17] was 100% and the survival at 100 mg/kg [18] was 40%. The IC50 [19] was 466 nM, the survival at 1 mg/kg [20] was 100% and the survival at 33 mg/kg [21] was 100%. It also gave an IC50 [22] of 149 nM, a survival at 100 mg/kg [23] of 40% and a survival at 100 mg/kg [24] of 100%. It also gave a survival at 11 mg/kg [25] of 0%, a survival at 1 mg/kg [26] of 0% and a survival at 1 mg/kg [27] of 100%. The survival at 33 mg/kg [28] was 100%, the survival at 3 mg/kg [29] was 100% and the survival at 11 mg/kg [30] was 100%. The survival at 33 mg/kg [31] was 80% and the survival at 1 mg/kg [32] was 100%.
